Measured values: ChEMBL document CHEMBL1154352, “Toll-like receptor 7 selective synthetic oligoribonucleotide agonists: synthesis and structure-activity relationship studies” (J Med Chem, 2009)
Activity calls are given as the source filed them. No cut-off for these calls is given here.

Assays:
[1] = biological target: T1, Toll-like receptor 7 (Homo sapiens) (UniProt Q9NYK1); assay: Activation of human TLR7 expressed in HEK293XL assessed as fold induction of NF-kappaB activity at 50 ug/ml after 18 hrs by reporter gene assay relative to control
T1 sequence (whole entry): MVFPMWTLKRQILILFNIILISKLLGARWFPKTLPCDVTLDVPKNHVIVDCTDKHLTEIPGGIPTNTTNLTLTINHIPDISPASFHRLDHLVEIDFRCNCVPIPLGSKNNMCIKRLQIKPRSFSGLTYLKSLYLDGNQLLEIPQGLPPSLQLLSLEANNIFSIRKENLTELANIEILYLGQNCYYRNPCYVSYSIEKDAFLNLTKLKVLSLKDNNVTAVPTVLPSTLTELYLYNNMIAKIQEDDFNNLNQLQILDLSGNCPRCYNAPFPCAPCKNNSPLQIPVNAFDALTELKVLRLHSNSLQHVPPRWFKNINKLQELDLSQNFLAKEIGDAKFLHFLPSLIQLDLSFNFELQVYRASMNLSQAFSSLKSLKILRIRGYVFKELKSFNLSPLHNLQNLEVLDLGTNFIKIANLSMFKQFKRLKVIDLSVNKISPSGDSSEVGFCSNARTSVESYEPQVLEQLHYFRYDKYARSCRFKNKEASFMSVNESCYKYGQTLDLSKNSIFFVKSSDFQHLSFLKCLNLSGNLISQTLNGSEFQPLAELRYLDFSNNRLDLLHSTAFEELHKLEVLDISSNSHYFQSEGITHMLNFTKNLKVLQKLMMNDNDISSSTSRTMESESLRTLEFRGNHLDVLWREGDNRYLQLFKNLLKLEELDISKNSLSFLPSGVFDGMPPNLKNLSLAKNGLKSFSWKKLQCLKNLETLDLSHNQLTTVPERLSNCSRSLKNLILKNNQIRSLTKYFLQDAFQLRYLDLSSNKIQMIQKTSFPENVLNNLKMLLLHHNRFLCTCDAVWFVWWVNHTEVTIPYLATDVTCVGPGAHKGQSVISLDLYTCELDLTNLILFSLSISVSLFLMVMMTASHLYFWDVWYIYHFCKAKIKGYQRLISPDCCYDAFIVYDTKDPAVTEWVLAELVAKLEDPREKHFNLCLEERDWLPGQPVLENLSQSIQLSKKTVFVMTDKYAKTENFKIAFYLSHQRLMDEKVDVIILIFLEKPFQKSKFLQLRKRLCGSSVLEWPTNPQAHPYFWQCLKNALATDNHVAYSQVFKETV
In short: (§1)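 HEK293 cells stably expressing human TLR7 or TLR8, transiently transfected with SEAP reporter plasmid; medium replaced, SIMRA compounds added, 18 h incubation. Supernatant SEAP measured by QuantiBlue; expressed as fold increase in NF-κB activity over PBS control. Tabulated data at 50 μg/mL, representative of three independent experiments.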

[2] = organism: Homo sapiens; assay: Ratio of human TLR7 activity to human TLR8 activity
In short: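 TLR7/TLR8 ratio computed from fold NF-κB (SEAP reporter) activation in HEK293 cells stably expressing human TLR7 versus TLR8, compounds at 50 μg/mL, 18 h exposure; representative of three independent experiments.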

[3] = test system: PBMC; assay: Immunomodulatory activity in human PBMC assessed as induction of TNFalpha at 100 ug/ml after 24 hrs; type: functional, cell-based
In short: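 Human PBMCs plated at 5 × 10^6 cells/mL; compounds dissolved in PBS added at various concentrations, 37 °C for 24 h. Supernatant cytokines/chemokines quantified with human Luminex multiplex kit.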

[4] = biological target: T2, Toll-like receptor 8 (Homo sapiens) (UniProt Q9NR97); assay: Activation of human TLR8 expressed in HEK293XL assessed as fold induction of NF-kappaB activity at 50 ug/ml after 18 hrs by reporter gene assay relative to control; in short: as §1
T2 sequence (whole entry): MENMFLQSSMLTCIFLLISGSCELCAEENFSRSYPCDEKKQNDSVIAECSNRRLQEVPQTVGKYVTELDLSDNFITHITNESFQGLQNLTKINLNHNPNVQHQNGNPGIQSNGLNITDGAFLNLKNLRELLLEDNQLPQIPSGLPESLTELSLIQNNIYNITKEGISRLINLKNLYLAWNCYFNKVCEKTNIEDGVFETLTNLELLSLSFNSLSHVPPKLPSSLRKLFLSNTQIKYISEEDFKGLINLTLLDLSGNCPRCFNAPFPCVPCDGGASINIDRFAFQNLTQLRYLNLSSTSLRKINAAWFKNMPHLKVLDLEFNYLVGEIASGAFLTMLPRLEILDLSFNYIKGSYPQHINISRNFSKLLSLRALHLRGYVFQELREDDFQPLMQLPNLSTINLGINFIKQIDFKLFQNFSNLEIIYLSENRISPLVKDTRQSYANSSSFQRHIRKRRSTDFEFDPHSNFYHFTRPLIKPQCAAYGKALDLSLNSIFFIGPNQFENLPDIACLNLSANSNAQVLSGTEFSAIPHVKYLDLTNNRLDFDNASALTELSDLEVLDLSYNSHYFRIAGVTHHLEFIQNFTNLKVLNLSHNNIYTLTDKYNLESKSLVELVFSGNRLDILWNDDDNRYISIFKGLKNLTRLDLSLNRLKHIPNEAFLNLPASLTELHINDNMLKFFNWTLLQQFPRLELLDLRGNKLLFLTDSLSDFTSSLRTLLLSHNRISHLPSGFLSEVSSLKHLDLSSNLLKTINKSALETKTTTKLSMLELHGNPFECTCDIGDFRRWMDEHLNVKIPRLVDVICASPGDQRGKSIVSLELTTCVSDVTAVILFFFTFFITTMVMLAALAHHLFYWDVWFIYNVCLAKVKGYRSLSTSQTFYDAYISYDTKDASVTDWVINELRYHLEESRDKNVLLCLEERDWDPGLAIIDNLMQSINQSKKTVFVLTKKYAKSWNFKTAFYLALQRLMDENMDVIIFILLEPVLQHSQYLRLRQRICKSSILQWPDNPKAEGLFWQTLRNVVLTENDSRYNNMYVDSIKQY

[5] = test system: Splenocyte; assay: Immunomodulatory activity in C57BL/6 mouse splenocytes bearing TLR7 receptor assessed as IL12 release at 100 ug/ml after 24 hrs by ELISA; type: functional, cell-based
In short: (§2)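 C57BL/6 splenocytes in RPMI 1640 with 10% FBS, penicillin/streptomycin, 2 mM L-glutamine, plated at 5 × 10^6 cells/mL; compounds in PBS added, 37 °C for 24 h. Supernatant IL-12 and IL-6 by ELISA; representative of three independent experiments.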

[6] = Metabolic stability in human serum assessed as full length product remaining after 10 mins by HPLC; type: ADME, cell-free; conditions: read-out: Stability
In short: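 About 0.5 A260 units compound in 1% human serum in PBS, 37 °C; aliquot taken at 10 min, analysed by anion-exchange HPLC for percent intact full-length product.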

[7] = test system: Splenocyte; assay: Immunomodulatory activity in C57BL/6 mouse splenocytes bearing TLR7 receptor assessed as IL6 release at 100 ug/ml after 24 hrs by ELISA; type: functional, cell-based; in short: as §2

fold change (FC) [1]: 26.8 | Ratio [2]: 13.4 | fold change (FC) [4]: 2 | Activity [5]: Active | remaining at 10 min [6]: 74% | Activity [7]: Active
Structure (SMILES): Nc1ccn([C@@H]2O[C@H](COP(=O)(S)O[C@H]3[C@@H](O)[C@H](n4cnc5c(N)ncnc54)O[C@@H]3CO)[C@@H](OP(=O)(S)OC[C@H]3O[C@@H](n4ccc5c(=O)[nH]c(N)nc54)[C@H](O)[C@@H]3OP(=O)(S)OC[C@H]3O[C@@H](n4ccc(=O)[nH]c4=O)[C@H](O)[C@@H]3OP(=O)(S)OC[C@H]3O[C@@H](n4ccc5c(=O)[nH]c(N)nc54)[C@H](O)[C@@H]3OP(=O)(S)OC[C@H]3O[C@@H](n4cnc5c(N)nc(N)nc54)[C@H](O)[C@@H]3OP(=O)(S)OC[C@H]3O[C@@H](n4cnc5c(N)ncnc54)[C@H](O)[C@@H]3OP(=O)(S)OC[C@H]3O[C@@H](n4ccc5c(=O)[nH]c(N)nc54)[C@H](O)[C@@H]3OP(=O)(S)OC[C@H]3O[C@@H](n4ccc(N)nc4=O)[C@H](O)[C@@H]3OP(=O)(S)OC[C@H]3O[C@@H](n4ccc(=O)[nH]c4=O)[C@H](O)[C@@H]3OP(=O)(S)OC[C@H]3O[C@@H](n4ccc(=O)[nH]c4=O)[C@H](O)[C@@H]3OP(=O)(S)OCC(O)COP(=O)(S)O[C@H]3[C@@H](O)[C@H](n4ccc(=O)[nH]c4=O)O[C@@H]3COP(=O)(S)O[C@H]3[C@@H](O)[C@H](n4ccc(=O)[nH]c4=O)O[C@@H]3COP(=O)(S)O[C@H]3[C@@H](O)[C@H](n4ccc(N)nc4=O)O[C@@H]3COP(=O)(S)O[C@H]3[C@@H](O)[C@H](n4ccc5c(=O)[nH]c(N)nc54)O[C@@H]3COP(=O)(S)O[C@H]3[C@@H](O)[C@H](n4cnc5c(N)nc(N)nc54)O[C@@H]3COP(=O)(S)O[C@H]3[C@@H](O)[C@H](n4cnc5c(N)nc(N)nc54)O[C@@H]3COP(=O)(S)O[C@H]3[C@@H](O)[C@H](n4ccc5c(=O)[nH]c(N)nc54)O[C@@H]3COP(=O)(S)O[C@H]3[C@@H](O)[C@H](n4ccc(=O)[nH]c4=O)O[C@@H]3COP(=O)(S)O[C@H]3[C@@H](O)[C@H](n4ccc5c(=O)[nH]c(N)nc54)O[C@@H]3COP(=O)(S)O[C@H]3[C@@H](O)[C@H](n4ccc(N)nc4=O)O[C@@H]3COP(=O)(S)O[C@H]3[C@@H](O)[C@H](n4cnc5c(N)ncnc54)O[C@@H]3CO)[C@H]2O)c(=O)n1 (some centres not stated)
Activity [3]: 165 pg/mL
